Reference: ChEMBL document CHEMBL1136815, “Synthesis and in vitro evaluation of novel small molecule inhibitors of bacterial arylamine N-acetyltransferases (NATs)” (Bioorg Med Chem Lett, 2003)

test: In vitro inhibition of recombinant Mycobacterium smegmatis Arylamine N-Acetyltransferase (MSNAT) -catalyzed acetylation of isoniazid (INH); parameters: species or system Mycolicibacterium smegmatis; call rule not given here
Summary of the method: (§1)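 Pure recombinant M. smegmatis NAT acetylating isoniazid with acetyl CoA as donor. Acetyl CoA hydrolysis rate followed with 5,5'-dithio-bis(2-nitrobenzoic acid), reading the thio-2-nitrobenzoic acid product spectrophotometrically at 412 nm. Half-maximal inhibitory concentration (IC50) taken from this rate.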

Row | IC50 | Ki | SMILES
1 | 29 µM | 14 µM | O=C1NC(=O)/C(=C2\CN(Cc3ccc(/C=C/c4ccccc4)cc3)S(=O)(=O)c3ccccc32)S1
2 | > 100 µM |  | O=C1NC(=O)/C(=C2\CN(Cc3ccccn3)S(=O)(=O)c3ccccc32)S1
3 | > 100 µM |  | O=C1NC(=O)/C(=C2\CN(Cc3ccccc3)S(=O)(=O)c3ccccc32)S1
4 | > 100 µM |  | C=C(C)CCN1C/C(=C2/SC(=O)NC2=O)c2ccccc2S1(=O)=O
5 | > 100 µM |  | CN1C/C(=C2/SC(=O)NC2=O)c2ccccc2S1(=O)=O
6 | 61 µM | 43 µM | CCCCCCCCN1C/C(=C2/SC(=O)NC2=O)c2ccccc2S1(=O)=O
7 | 20 µM | 14.4 µM | O=C1NC(=O)/C(=C2\CN(Cc3ccc(-c4ccccc4)cc3)S(=O)(=O)c3ccccc32)S1
8 | > 100 µM |  | O=C1NC(=O)/C(=C2\CNS(=O)(=O)c3ccccc32)S1
9 | > 100 µM |  | O=C1NC(=O)/C(=C2\CN(CC3CC3)S(=O)(=O)c3ccccc32)S1
10 | 92 µM |  | CCC(CC)CN1C/C(=C2/SC(=O)NC2=O)c2ccccc2S1(=O)=O
11 | 82 µM |  | O=C1NC(=O)/C(=C2\CN(CCC3CCCCC3)S(=O)(=O)c3ccccc32)S1
12 | 205 µM |  | O=C1NC(=O)/C(=C2\CN(CC3CCCCC3)S(=O)(=O)c3ccccc32)S1
13 | 22 µM | 14.7 µM | CCCCCCCCCCN1C/C(=C2/SC(=O)NC2=O)c2ccccc2S1(=O)=O
14 | 65 µM |  | O=C1NC(=O)/C(=C2\CN(Cc3ccc(Br)cc3)S(=O)(=O)c3ccccc32)S1
15 | 33 µM | 26.7 µM | O=C1NC(=O)/C(=C2\CN(Cc3ccc(Cl)s3)S(=O)(=O)c3ccccc32)S1
16 | > 100 µM |  | O=C1NC(=O)/C(=C2\CN(CCOc3ccccc3)S(=O)(=O)c3ccccc32)S1

test: Inhibition constant of Mycobacterium smegmatis N-Acetyltransferase (MSNAT) -catalyzed acetylation with respect to isoniazid.; parameters: species or system Mycolicibacterium smegmatis

Row | Ki | SMILES
17 | 70 µM | O=C1NC(=O)/C(=C2\CN(Cc3ccc4ccccc4c3)S(=O)(=O)c3ccccc32)S1

test: In vitro inhibition of recombinant Mycobacterium smegmatis Arylamine N-Acetyltransferase (MSNAT) -catalyzed acetylation of isoniazid (INH); not active; parameters: species or system Mycolicibacterium smegmatis; summary of the method: as §1

Row | IC50 | SMILES
18 | Not Active | O=C1CN(Cc2ccc3ccccc3c2)S(=O)(=O)c2ccccc21
19 | Not Active | O=C1CSC(=O)N1 [THIAZOLIDINEDIONE]

test: In vitro inhibition of recombinant Mycobacterium smegmatis N-Acetyltransferase (MSNAT) -catalyzed acetylation of isoniazid (INH).; parameters: species or system Mycolicibacterium smegmatis; summary of the method: as §1

Row | IC50 | SMILES
20 | 78 µM | O=C1NC(=O)/C(=C2\CN(Cc3ccc4ccccc4c3)S(=O)(=O)c3ccccc32)S1
